# Active and inactive are the calls of the source. No cut-off for these calls is given here.
# How the values were obtained:
# HT-29 [1] = assay: Inhibition of P-gp in doxorubicin-resistant human HT-29 cells assessed as nitration of tyrosine residues at 5 uM after 24 hrs by Western blot analysis; format: cell-based
# Summary of the method: (§1)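 HT29-dx cells were treated for 24 h with 5 μM compound and lysed. Whole lysate was immunoprecipitated with a polyclonal anti-nitrotyrosine antibody, then Western blotted with anti-P-gp or anti-MRP3 antibody. Total transporter levels were checked before immunoprecipitation, with GAPDH as loading control. Representative of three experiments.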
# [2] = molecular target: T1, ATP-binding cassette sub-family C member 3 (Homo sapiens, UniProt O15438); assay: Inhibition of MRP3 in doxorubicin-resistant human HT-29 cells assessed as nitration of tyrosine residues at 5 uM after 24 hrs by Western blot analysis; format: cell-based; conditions: ht-29, 24 h; summary of the method: as §1
# HT-29 [3] = assay: Induction of nitrite production in doxorubicin-resistant human HT-29 cells at 5 uM by Griess method; format: functional, cell-based; conditions: TDE = time-dependent effect
# Summary of the method: (§2)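 HT29-dx cells were incubated for 24 h with 5 μM compound, alone or with 100 μM PTIO or 10 μL/mL packed red blood cells as NO scavengers. Readouts were intracellular drug content, extracellular LDH activity and nitrite in the culture supernatant. Measured in duplicate, n = 3.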
# HT-29 [4] = assay: Induction of nitrite production in doxorubicin-resistant human HT-29 cells after 24 hrs by Griess method; format: functional, cell-based
# Summary of the method: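 HT29-dx cell monolayers were incubated for 24 h with 0.5, 1, 2.5, 5 or 25 μM compound. Nitrite in the culture medium was quantified by the Griess reaction. Data are means ± SD (n = 3) versus untreated cells.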
# [5] = molecular target: T1, ATP-binding cassette sub-family C member 3; assay: Inhibition of MRP3-mediated drug resistance in doxorubicin-resistant human HT-29 cells assessed as increase in extracellular LDH level at 5 uM after 24 hrs by spectrofluorometric analysis in presence of nitric oxide scavenger PTIO and RBCs; format: cell-based; conditions: ht-29, 24 h; summary of the method: as §2
# [6] = molecular target: T1, ATP-binding cassette sub-family C member 3; assay: Inhibition of MRP3-mediated drug resistance in doxorubicin-resistant human HT-29 cells assessed as increase in extracellular LDH level at 5 uM after 24 hrs by spectrofluorometric analysis; format: cell-based; conditions: ht-29, 24 h; summary of the method: as §2
# [7] = molecular target: T1, ATP-binding cassette sub-family C member 3; assay: Inhibition of MRP3-mediated drug resistance in doxorubicin-resistant human HT-29 cells assessed as increase in doxorubicin accumulation at 5 uM by spectrofluorometric analysis; format: cell-based; conditions: ht-29, 5 µM, TDE = time-dependent effect
# [8] = molecular target: T1, ATP-binding cassette sub-family C member 3; assay: Inhibition of MRP3-mediated drug resistance in doxorubicin-resistant human HT-29 cells assessed as increase in doxorubicin accumulation at 5 uM after 24 hrs by spectrofluorometric analysis in presence of nitric oxide scavenger PTIO and RBCs; format: cell-based; conditions: ht-29, 24 h; summary of the method: as §2
# [9] = molecular target: T1, ATP-binding cassette sub-family C member 3; assay: Inhibition of MRP3-mediated drug resistance in doxorubicin-resistant human HT-29 cells assessed as increase in doxorubicin accumulation after 24 hrs by spectrofluorometric analysis; format: cell-based; conditions: ht-29, 24 h
# [10] = molecular target: ATP-dependent translocase ABCB1 (Homo sapiens, UniProt P08183); assay: Inhibition of P-gp in doxorubicin-resistant human HT-29 cells at 5 umol/L incubated for 24 hrs followed by compound wash out measured after 20 mins by Rhodamine 123 staining-based flow cytometry; format: cell-based; conditions: ht-29, 24 h, 5 µM
# [11] = molecular target: T1, ATP-binding cassette sub-family C member 3; assay: Inhibition of MRP3-mediated drug resistance in doxorubicin-resistant human HT-29 cells assessed as increase in doxorubicin accumulation at 5 umol/L co-administered with doxorubicin after 24 hrs by spectrofluorometric analysis; format: cell-based; conditions: ht-29, 24 h, 5 µM
# [12] = molecular target: T1, ATP-binding cassette sub-family C member 3; assay: Inhibition of MRP3-mediated drug resistance in doxorubicin-resistant human HT-29 cells assessed as increase in doxorubicin accumulation at 5 umol/L incubated for 24 hrs followed by compound wash out measured 24 hrs post doxorubicin administration by spectrofluorometric analysis; format: cell-based; conditions: ht-29, 24 h, 5 µM
# HT-29 [13] = assay: Induction of nitrite production in doxorubicin-resistant human HT-29 cells at 5 uM after 1 to 24 hrs by Griess method; format: functional, cell-based
# Summary of the method: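 In a time-course run, HT29-dx cells were exposed to 5 μM compound. Nitrite in the medium was measured by the Griess reaction at times between 1 and 24 h.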
# [14] = molecular target: T1, ATP-binding cassette sub-family C member 3; assay: Inhibition of MRP3-mediated drug resistance in doxorubicin-resistant human HT-29 cells assessed as increase in drug accumulation at 5 uM after 1 to 24 hrs by spectrofluorometric analysis; format: cell-based; conditions: ht-29, 5 µM
# Summary of the method: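 Time course in HT29-dx cells with 5 μM drug over 1–24 h. Intracellular content was read by spectrofluorimetry of cell lysates.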
# [15] = molecular target: T1, ATP-binding cassette sub-family C member 3; assay: Inhibition of MRP3-mediated drug resistance in doxorubicin-resistant human HT-29 cells assessed as increase in drug accumulation at 25 uM after 24 hrs by spectrofluorometric analysis; format: cell-based; conditions: ht-29, 24 h
# Summary of the method: (§3)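 HT29-dx cells in RPMI 1640 were incubated for 24 h with 0.5, 1, 2.5, 5 or 25 μM drug, then lysed. Intracellular drug was measured spectrofluorimetrically (excitation 475 nm, emission 553 nm). Data are means ± SD (n = 3) versus untreated cells.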
# [16] = molecular target: T1, ATP-binding cassette sub-family C member 3; assay: Inhibition of MRP3-mediated drug resistance in doxorubicin-resistant human HT-29 cells assessed as increase in drug accumulation at 0.5 to 5 uM after 24 hrs by spectrofluorometric analysis; format: cell-based; conditions: ht-29, 24 h; summary of the method: as §3
# T1 sequence (O15438 whole entry): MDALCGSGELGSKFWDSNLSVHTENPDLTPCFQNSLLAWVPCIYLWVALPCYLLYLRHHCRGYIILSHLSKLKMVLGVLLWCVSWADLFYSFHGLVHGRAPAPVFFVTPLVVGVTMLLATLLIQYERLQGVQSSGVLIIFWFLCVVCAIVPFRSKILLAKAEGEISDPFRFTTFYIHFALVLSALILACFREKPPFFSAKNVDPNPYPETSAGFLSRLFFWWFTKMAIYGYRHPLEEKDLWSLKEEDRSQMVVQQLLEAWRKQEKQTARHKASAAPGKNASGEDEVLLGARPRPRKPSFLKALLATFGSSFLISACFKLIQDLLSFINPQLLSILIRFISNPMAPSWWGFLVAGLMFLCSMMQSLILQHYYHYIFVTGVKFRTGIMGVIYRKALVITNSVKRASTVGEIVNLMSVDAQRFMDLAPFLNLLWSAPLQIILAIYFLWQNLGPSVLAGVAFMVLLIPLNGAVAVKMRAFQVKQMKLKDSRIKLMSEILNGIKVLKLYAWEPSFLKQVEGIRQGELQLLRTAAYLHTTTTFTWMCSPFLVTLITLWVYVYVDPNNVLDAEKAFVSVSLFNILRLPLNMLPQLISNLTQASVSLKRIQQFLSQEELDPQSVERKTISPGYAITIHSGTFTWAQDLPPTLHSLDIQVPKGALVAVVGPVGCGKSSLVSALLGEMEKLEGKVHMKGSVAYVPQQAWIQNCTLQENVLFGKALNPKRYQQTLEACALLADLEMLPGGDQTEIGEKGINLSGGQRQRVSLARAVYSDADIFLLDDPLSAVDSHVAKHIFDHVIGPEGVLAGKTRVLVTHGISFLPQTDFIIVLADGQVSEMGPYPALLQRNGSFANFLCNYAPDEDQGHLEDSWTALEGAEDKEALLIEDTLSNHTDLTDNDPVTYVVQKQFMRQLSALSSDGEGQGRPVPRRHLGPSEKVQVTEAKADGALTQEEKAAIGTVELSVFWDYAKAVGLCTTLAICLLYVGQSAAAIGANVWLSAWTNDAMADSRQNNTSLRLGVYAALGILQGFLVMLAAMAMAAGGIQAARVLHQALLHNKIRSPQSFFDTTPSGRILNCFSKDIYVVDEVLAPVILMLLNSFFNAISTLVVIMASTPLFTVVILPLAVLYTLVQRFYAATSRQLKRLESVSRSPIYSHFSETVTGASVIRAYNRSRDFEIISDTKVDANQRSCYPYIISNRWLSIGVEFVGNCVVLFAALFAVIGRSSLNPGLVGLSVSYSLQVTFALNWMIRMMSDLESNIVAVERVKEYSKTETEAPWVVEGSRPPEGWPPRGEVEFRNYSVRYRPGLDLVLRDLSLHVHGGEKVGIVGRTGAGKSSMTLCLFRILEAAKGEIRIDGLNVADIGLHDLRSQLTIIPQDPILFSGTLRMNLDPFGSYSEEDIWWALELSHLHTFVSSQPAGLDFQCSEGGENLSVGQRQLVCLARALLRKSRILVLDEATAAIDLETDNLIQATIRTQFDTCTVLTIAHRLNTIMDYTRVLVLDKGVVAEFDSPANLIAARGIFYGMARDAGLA
# ATP-dependent translocase ABCB1, sequence (P08183 whole entry): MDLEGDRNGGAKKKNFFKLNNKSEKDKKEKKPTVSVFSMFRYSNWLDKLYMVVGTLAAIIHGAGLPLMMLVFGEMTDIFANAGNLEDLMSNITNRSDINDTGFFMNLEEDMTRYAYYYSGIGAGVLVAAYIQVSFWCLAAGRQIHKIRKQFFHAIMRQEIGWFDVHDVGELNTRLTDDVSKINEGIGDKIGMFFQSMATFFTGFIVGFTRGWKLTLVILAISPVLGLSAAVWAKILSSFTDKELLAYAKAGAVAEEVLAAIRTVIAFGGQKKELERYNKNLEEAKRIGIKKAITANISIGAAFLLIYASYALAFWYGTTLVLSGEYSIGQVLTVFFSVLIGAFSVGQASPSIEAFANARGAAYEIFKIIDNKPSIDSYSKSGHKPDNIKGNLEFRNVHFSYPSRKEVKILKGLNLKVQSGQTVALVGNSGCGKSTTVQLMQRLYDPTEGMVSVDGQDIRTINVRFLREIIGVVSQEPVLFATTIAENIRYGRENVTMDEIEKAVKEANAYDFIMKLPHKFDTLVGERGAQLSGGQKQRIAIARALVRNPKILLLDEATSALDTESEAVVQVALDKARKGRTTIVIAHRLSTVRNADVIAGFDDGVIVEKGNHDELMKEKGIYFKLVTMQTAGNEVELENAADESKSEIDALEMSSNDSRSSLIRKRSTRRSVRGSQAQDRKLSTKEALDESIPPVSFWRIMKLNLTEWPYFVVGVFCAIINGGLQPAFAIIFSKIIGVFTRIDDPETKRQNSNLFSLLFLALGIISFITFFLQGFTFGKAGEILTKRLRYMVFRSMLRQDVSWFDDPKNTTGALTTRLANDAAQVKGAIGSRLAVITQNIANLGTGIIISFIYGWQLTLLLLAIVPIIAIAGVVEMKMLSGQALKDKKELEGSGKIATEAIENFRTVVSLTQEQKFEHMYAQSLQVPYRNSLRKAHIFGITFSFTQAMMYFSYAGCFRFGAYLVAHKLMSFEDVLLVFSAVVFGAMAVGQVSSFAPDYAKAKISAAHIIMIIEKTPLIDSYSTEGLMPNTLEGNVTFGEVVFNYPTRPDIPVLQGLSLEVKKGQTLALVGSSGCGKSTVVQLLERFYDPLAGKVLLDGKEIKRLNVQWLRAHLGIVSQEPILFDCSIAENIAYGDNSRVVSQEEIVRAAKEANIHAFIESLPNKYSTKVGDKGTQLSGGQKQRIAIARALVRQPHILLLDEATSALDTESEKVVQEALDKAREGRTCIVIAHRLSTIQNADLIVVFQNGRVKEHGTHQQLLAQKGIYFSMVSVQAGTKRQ
smiles,measurement,setting,value
COc1cccc2c1C(=O)c1c(O)c3c(c(O)c1C2=O)C[C@@](O)(C(=O)COC(=O)CCOc1no[n+]([O-])c1S(=O)(=O)c1ccccc1)C[C@@H]3O[C@H]1C[C@H](N)[C@H](O)[C@H](C)O1.Cl,inhibition,HT-29 [1],inactive
same,inhibition (INH),[2],Active
same,Activity,HT-29 [3],tde
same,Activity,HT-29 [4],Dose-dependent effect
same,inhibition (INH),[5],Not Active
same,inhibition (INH),[6],Active
same,inhibition (INH),[7],tde
same,inhibition (INH),[8],Not Active
same,inhibition (INH),[9],Dose-dependent effect
O=C(O)CCOc1no[n+]([O-])c1S(=O)(=O)c1ccccc1,inhibition (INH),[10],Not Active
same,inhibition (INH),[6],Not Active
same,inhibition (INH),[11],Active
same,inhibition (INH),[12],Active
COC(=O)CCOc1no[n+]([O-])c1S(=O)(=O)c1ccccc1,inhibition (INH),[10],Not Active
same,inhibition (INH),[6],Not Active
same,inhibition (INH),[11],Active
same,inhibition (INH),[12],Active
COC(=O)c1ccc(CC(CO[N+](=O)[O-])O[N+](=O)[O-])cc1 (stereo not drawn),inhibition (INH),[6],Not Active
COc1cccc2c1C(=O)c1c(O)c3c(c(O)c1C2=O)C[C@@](O)(C(=O)COC(=O)c1ccc(CC(CO[N+](=O)[O-])O[N+](=O)[O-])cc1)C[C@@H]3O[C@H]1C[C@H](N)[C@H](O)[C@H](C)O1.Cl (stereo partly drawn),inhibition,HT-29 [1],inactive
same,inhibition (INH),[2],Active
same,Activity,HT-29 [3],tde
same,Activity,HT-29 [4],Dose-dependent effect
same,inhibition (INH),[5],Not Active
same,inhibition (INH),[6],Active
same,inhibition (INH),[7],tde
same,inhibition (INH),[8],Not Active
same,inhibition (INH),[9],Dose-dependent effect
O=C(O)c1ccc(CC(CO[N+](=O)[O-])O[N+](=O)[O-])cc1 (stereo not drawn),inhibition (INH),[6],Not Active
COc1cccc2c1C(=O)c1c(O)c3c(c(O)c1C2=O)C[C@@](O)(C(=O)CO)C[C@@H]3O[C@H]1C[C@H](N)[C@H](O)[C@H](C)O1 [DOXORUBICIN],inhibition (INH),[2],Not Active
same,Activity,HT-29 [13],inactive
same,inhibition (INH),[14],Not Active
same,inhibition (INH),[15],Active
same,inhibition (INH),[16],Not Active

# — ChEMBL document CHEMBL2203231, “Nitric oxide donor doxorubicins accumulate into Doxorubicin-resistant human colon cancer cells inducing cytotoxicity” (ACS Med Chem Lett, 2011)
